Screening data deposited in PubChem BioAssay by several laboratories.
Sampled rows, rich in hits. Any-hit rate of the full collection: about 2.3%.
GPR7 antag = GPR7 receptor antagonists, primary screen, cell-based, fluorescence, single concentration; GPR7-expressing cells, fluorescence antagonist assay; AID 1861, 2009; inhibition, % at 4.4 µM; Neuropeptides B/W receptor type 1 (Homo sapiens), P48145; 290,000 tested, 1.1% active; in the data active = inhibition above about 16%, passing the limit was not always enough;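 also: cells stimulated with the agonist NPW; 0% = agonist with vehicle and 100% = vehicle without agonist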
p-CIP stab down = p/CIP-EGFP fusion destabilizers, primary screen, fluorescence, F442A cells | 16 h | Q05BA5 | decrease of EGFP signal, % at 10 µM | 290,000 tested, 0.01% active;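 active = EGFP signal decrease of at least 30% at 10 µM or well 3 SD below plate mean, unless failing retest; inactive = the rest, including hits failing retest or dose response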
DSG3 Ab inh = inhibitors of pemphigus antibody binding to DSG3, primary screen, biochemical, bead-based, flow cytometry, scFv-GFP. 310,000 tested, 0.48% active. Desmoglein-3 (Homo sapiens), P32926. AID 588358, 2011. binding (percent of control), % at 10 µM. DSG3-coupled beads, scFv-anti-DSG3-GFP binding; hits give low values;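 active = binding more than 3 SD below its plate's average and above zero; inconclusive = below that plate limit but binding exactly zero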;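 also: hits lower antibody fragment binding to DSG3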
Target sequence (P32926 whole entry, looked up, the tested form may be a part): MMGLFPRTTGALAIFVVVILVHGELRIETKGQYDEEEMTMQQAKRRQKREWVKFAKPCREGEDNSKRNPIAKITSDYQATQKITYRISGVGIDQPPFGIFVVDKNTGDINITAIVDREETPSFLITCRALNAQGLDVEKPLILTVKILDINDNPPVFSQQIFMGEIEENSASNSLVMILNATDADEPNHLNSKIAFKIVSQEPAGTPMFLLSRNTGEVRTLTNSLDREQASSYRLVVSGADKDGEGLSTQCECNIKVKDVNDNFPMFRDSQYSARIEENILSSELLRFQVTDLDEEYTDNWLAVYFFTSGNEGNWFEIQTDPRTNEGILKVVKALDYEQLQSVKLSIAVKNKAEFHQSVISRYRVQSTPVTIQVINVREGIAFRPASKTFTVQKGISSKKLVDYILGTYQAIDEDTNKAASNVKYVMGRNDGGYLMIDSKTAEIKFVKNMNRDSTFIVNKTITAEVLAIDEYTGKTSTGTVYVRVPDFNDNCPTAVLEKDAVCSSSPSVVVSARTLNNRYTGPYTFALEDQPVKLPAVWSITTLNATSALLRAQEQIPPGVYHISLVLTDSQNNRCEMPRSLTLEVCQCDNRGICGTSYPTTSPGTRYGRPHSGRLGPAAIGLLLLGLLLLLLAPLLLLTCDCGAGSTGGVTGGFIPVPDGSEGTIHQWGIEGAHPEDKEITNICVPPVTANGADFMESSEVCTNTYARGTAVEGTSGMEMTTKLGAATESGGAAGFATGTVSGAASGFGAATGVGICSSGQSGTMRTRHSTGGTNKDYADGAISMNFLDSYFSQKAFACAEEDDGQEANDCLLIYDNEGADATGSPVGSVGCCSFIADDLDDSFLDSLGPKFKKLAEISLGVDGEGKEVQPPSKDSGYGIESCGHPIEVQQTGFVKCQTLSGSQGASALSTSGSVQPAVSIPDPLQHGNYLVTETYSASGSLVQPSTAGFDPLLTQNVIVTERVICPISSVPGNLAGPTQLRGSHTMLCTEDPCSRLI
T cell HTS = modulators of CD8 T cell-vesicle binding, primary screen, mouse 2C CD8+ T cells, flow cytometry; AID 2052, 2009; 330,000 tested, 0.068% active; 2C CD8+ T cell-vesicle binding; hits give low values; response (vesicle binding), % at 7 µM;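 active = response, share of CD8 T cells binding vesicles, and their 90th percentile fluorescence all below set limits, cut at about 80% in these data, passing the limit was not always enough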;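 also: values below 100% mean blocked vesicle binding to the CD8+ T cells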
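Benchmarks: naked versus QL9-loaded vesicles / Assay system: purified 2C TCR transgenic mouse naive CD8+ T cells / Technique: high-throughput flow cytometry with anti-B7-1 and anti-CD8 staining / Timing: Cell–vesicle co-incubation 1.5 h at 37 °C, staining 20 min on ice / Read-out: percent CD8+ FL2 mean versus row control / Probe or stimulus: QL9-loaded Drosophila micro-vesicles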
CHT inh = inhibitors of human choline transporter CHT | High affinity choline transporter 1 (Homo sapiens), Q9GZV3 | CHT-expressing cells, membrane potential dye, choline response; hits give low values | B-score at 10 µM | 310,000 tested, 0.86% active | AID 488975, 2010;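 active = B-score over 3 SD under the library average, and starting fluorescence ratio not unusually high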;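 also: choline stimulus applied at its EC90 after an EC20 pre-addition; B-score computed on integrated fluorescence ratio after choline addition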
CHT allo act = CHT positive allosteric modulators, primary screen, cell-based, membrane potential dye, choline EC20; High affinity choline transporter 1 (Homo sapiens), Q9GZV3; CHT-expressing cells; hits give high values; LV-AA mutant CHT in HEK293 cells; B-score at 10 µM; 310,000 tested, 0.49% active; AID 488977, 2010;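 active = initial fluorescence not abnormally high and integrated response B-score, plate-corrected, over 3 SD above library mean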
CHT block conf = CHT inhibitors, confirmation, cell-based, membrane potential dye, duplicate | CHT-expressing cells, choline membrane potential dye; LV-to-AA substituted CHT, HEK293 cells | 2,400 tested, 70% active | shares compounds with CHT inh | CHT activity remaining % of control (hits give low values), % at 10 µM | AID 493221, 2011;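 active = choline transporter activity left, mean of duplicates at 10 µM, below buffer-only control mean minus 3 SD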;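 also: depolarization triggered by choline at its EC90 following an EC20 pre-addition; 0% = hemicholinium-3 full block and 100% = buffer-only control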
HEK293 MPD ctr = membrane potential effects in parental HEK293, counter-screen for CHT inhibitor project, cell-based, membrane potential dye; membrane potential ratio readout (active if shifted either direction beyond buffer ±3SD; no single direction) at 10 µM; choline response; active = decrease or increase beyond buffer ±3SD; shares compounds with CHT inh; 2,400 tested, 4% active;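 also: parental cells lack the transporter so any hit is non-specific; ratio is peak minus trough fluorescence over baseline after EC90 choline challenge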
* hit, by the source's call; i = inactive; u = inconclusive; x = no result shown.

SMILES	GPR7 antag	p-CIP stab down	DSG3 Ab inh	T cell HTS	CHT inh	CHT allo act	CHT block conf	HEK293 MPD ctr
CCCc1c(C(=O)N/N=C/c2ccc3c(c2)OCO3)nnn1-c1nonc1N	x	x	103	x	x	x	x	x
Cc1ccc(Oc2ccc(S(=O)(=O)NCC(C)(C)N3CCOCC3)cc2)cc1	4	-9	100	177	-6.4*	i	40%*	i
CC1=NN(C(=O)CSCc2ccccc2)C(O)(c2ccc(Cl)cc2)C1 (centres undefined)	-7	7	97	0	-6.5*	i	i	i
Nc1nc(SCC(=O)Nc2ccc([N+](=O)[O-])cc2Br)n[nH]1	0	4	100	391	i	i	x	x
C=C1C(=O)OC2C=C(CO)C3OC3C3OC3(C)CC(OC(=O)/C(=C/C)COC(C)=O)C12 (centres undefined)	x	x	90	x	x	x	x	x
CCCn1c2ccccc2c2cnn(CC(=O)NCCCN3CCN(c4ccccc4)CC3)c(=O)c21	0	0	x	210	-9.9*	i	23%*	i
Cn1c(=NCC(O)COc2ccccc2)sc2ccccc21 (centres undefined)	0	-1	112	316	-19*	i	8.9%*	i
CCOC(=O)c1c(/N=C/c2cc([N+](=O)[O-])ccc2O)sc(C)c1C	23*	15	128	326	-5*	i	i	i
Cc1ccc(S(=O)(=O)n2cccc2/C=C/[N+](=O)[O-])cc1	x	x	95	x	x	x	x	x
COc1ccccc1Nc1c2c(nc3ccccc13)CCC2	4	6	107	i	i	i	x	x
CCCn1c2ccccc2c2cnn(CC(=O)NCCCN3CCCCC3)c(=O)c21	-6	4	100	259	-9.3*	i	21%*	i
Cn1c(NC(=O)CCC2CCCCC2)cc(=O)n(C)c1=O	-14	18	103	311	-6.4*	i	i	i
O=C(c1ccccc1)N(Cc1ccccc1)Cc1ccccc1	-4	5	102	660	i	i	x	x
Cc1ccc2nc3sc(C(=O)N4CCCc5ccccc54)c(N)c3cc2c1	-4	-6	118	602	i	i	x	x
O=[N+]([O-])c1ccc(CN2CCN(c3ccc4ccccc4n3)CC2)cc1	-5	4	97	586	i	i	x	x
Cn1c(=O)c(=O)n(C)c2cc(N3CCOCC3)c(NS(=O)(=O)c3ccc([N+](=O)[O-])cc3)cc21	-6	11	100	319	i	i	x	x
CCOc1ccccc1C(=O)NC(C)c1ccc2c(c1)OCO2 (centres undefined)	-8	-4	99	552	-6.4*	i	46%*	i
COc1ccccc1C(C)Nc1nc(-c2cccnc2)nc2ccccc12 (centres undefined)	14	-9	106	477	i	i	x	x
Cc1onc(-c2ccccc2)c1C(=O)NC(=S)NNC(=O)c1ccco1	-22	2	100	50	-7.2*	i	59%*	i
CCc1ccc(OCC(=O)N2CCN(c3ccccc3F)CC2)cc1	-7	5	99	368	-5.5*	i	i	i
CCN1CCN(c2ncnc3scc(-c4ccc(C)cc4)c23)CC1	-1	-6	101	282	-9.9*	i	22%*	i
CCN(C(=O)COC(=O)c1ccc(=O)n(Cc2ccccc2)n1)C1CCS(=O)(=O)C1 (centres undefined)	x	x	108	x	x	x	x	x
O=C(Nc1ccn(CCCNCc2cccc3ccccc23)c(=O)n1)OCc1ccccc1	x	x	92	x	x	x	x	x
CCc1ccc2c(c1)C1(NN=C(c3ccc(C)cc3)S1)C(=O)N2 (centres undefined)	-1	0	95	575	-5.9*	i	67%*	i
O=[N+]([O-])c1cccc(S(=O)(=O)N2CCCCC2)c1	-6	-6	117	472	i	i	x	x
SMILES	GPR7 antag	p-CIP stab down	DSG3 Ab inh	T cell HTS	CHT inh	CHT allo act	CHT block conf	HEK293 MPD ctr
CC(/C=C1\SC(=S)N(CC(=O)O)C1=O)=C\c1ccccc1	-8	-10	104	122	-6*	i	40%*	i
O=C(Nc1cccc(/C=C/c2ccccn2)c1)c1ccc(-n2cncn2)c([N+](=O)[O-])c1	x	x	103	204	i	i	x	x
O=C(O)c1cccc2c1/C(=N/Nc1ccc([N+](=O)[O-])cc1[N+](=O)[O-])c1ccccc1-2	-16	-6	99	417	-6.2*	i	69%*	i
COCCCNC(=O)/C(C#N)=C/c1c(N2CCN(c3ccc(OC)cc3)CC2)nc2c(C)cccn2c1=O	-20	-18	107	483	i	i	x	x
COC(=O)/C(C#N)=C/c1c(N2CCCCCC2)nc2c(C)cccn2c1=O	-25	-4	98	x	x	x	x	x
COc1cc(C(CCN2CCCC(C)C2)c2c(OC)cc(OC)c3c(-c4ccccc4)cc(=O)oc23)cc(OC)c1OC (centres undefined)	x	4	x	x	-8.7*	i	22%*	i
COC(=O)CN1C(=O)S/C(=C/c2ccc(N3CCCCC3)o2)C1=O	8	-17	x	747	-5.1*	i	i	i
O=[N+]([O-])c1ccc(O)c(CSc2nnnn2-c2ccccc2)c1	-4	4	109	242	-6.1*	i	30%*	i
N=C1CCCN1CC(=O)c1ccc(Br)cc1	-7	1	102	127	-19*	i	1.5%*	i
Oc1ccc(Cl)cc1CNCc1ccc(Cl)cc1	x	x	97	458	i	i	x	x
CCCCN1CC(COCc2ccccc2)Oc2cccc(OCc3ccc(OC)cc3)c2S1(=O)=O (centres undefined)	x	x	99	x	x	x	x	x
Cc1cc(C(C)(C)C)ccc1OCCCCN1CCCC1	-2	-6	96	675	i	i	x	x
CCN1C(C)=CC(=O)[C@@H](O)[C@H]1c1ccccc1Br	x	x	96	x	x	x	x	x
CN1C(=O)C(O)(CC(=O)c2ccncc2)c2ccccc21 (centres undefined)	0	-2	87	84	i	i	x	x
C=CCNC(=S)N1CCc2c([nH]c3ccccc23)C1C (centres undefined)	11	5	100	791	i	i	x	x
